Assay [1] deals with T1, Acetylcholinesterase (Electrophorus electricus, UniProt O42275). Put plainly: Mixed-type inhibition of electric eel acetylcholinesterase using acetylcholine bromide as substrate assessed as free enzyme-inhibitor complex by Lineweaver-Burk plot analysis.
Assay [2] has as its target T2, Butyrylcholinesterase (Equus caballus, UniProt Q9N1N9). Put plainly: Mixed-type inhibition of horse serum butyrylcholinesterase using acetylcholine bromide as substrate by Lineweaver-Burk plot analysis.
Assay [3] addresses T1, Acetylcholinesterase. Put plainly: Mixed-type inhibition of electric eel acetylcholinesterase using acetylcholine bromide as substrate by Lineweaver-Burk plot analysis.
The target of assay [4] is T2, Butyrylcholinesterase. Put plainly: Mixed-type inhibition of horse serum butyrylcholinesterase using acetylcholine bromide as substrate assessed as free enzyme-inhibitor complex by Lineweaver-Burk plot analysis.
Assay [5] deals with T1, Acetylcholinesterase. Put plainly: Reversible mixed-type inhibition of electric eel acetylcholinesterase using acetylcholine bromide as substrate by Lineweaver-Burk plot analysis.
For assay [6], the target named is T2, Butyrylcholinesterase. Put plainly: Reversible mixed-type inhibition of horse serum butyrylcholinesterase using acetylcholine bromide as substrate by Lineweaver-Burk plot analysis.
For assay [7], the target named is T2, Butyrylcholinesterase. Put plainly: Reversible mixed-type inhibition of horse serum butyrylcholinesterase using acetylcholine bromide as substrate assessed as free enzyme-inhibitor complex by Lineweaver-Burk plot analysis.
The target of assay [8] is T1, Acetylcholinesterase. Put plainly: Reversible mixed-type inhibition of electric eel acetylcholinesterase using acetylcholine bromide as substrate assessed as free enzyme-inhibitor complex by Lineweaver-Burk plot analysis.
The target in assay [9] is T2, Butyrylcholinesterase. Put plainly: Reversible competitive inhibition of horse serum butyrylcholinesterase using acetylcholine bromide as substrate assessed as free enzyme-inhibitor complex by Lineweaver-Burk plot analysis.
Assay [10] addresses T1, Acetylcholinesterase. Put plainly: Reversible competitive inhibition of electric eel acetylcholinesterase using acetylcholine bromide as substrate assessed as free enzyme-inhibitor complex by Lineweaver-Burk plot analysis.
Assay [11] has as its target T1, Acetylcholinesterase. Put plainly: Mixed-type inhibition of electric eel acetylcholinesterase using acetylcholine bromide as substrate assessed as […] by Lineweaver-Burk plot analysis. The method in brief:
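Electric eel electric-organ acetylcholinesterase (0.1 unit per 10 mL reaction) added to five inhibitor concentrations each mixed with acetylcholine bromide, e.g. 0.1, 0.15, 0.25, 0.4, 0.8 mM final. Initial hydrolysis rates over 4 min at 25 °C by pH-stat titration. Lineweaver-Burk analysis; Km from inhibitor-free runs.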

SMILES strings stand for the structures.

T2 sequence (Q9N1N9 whole entry): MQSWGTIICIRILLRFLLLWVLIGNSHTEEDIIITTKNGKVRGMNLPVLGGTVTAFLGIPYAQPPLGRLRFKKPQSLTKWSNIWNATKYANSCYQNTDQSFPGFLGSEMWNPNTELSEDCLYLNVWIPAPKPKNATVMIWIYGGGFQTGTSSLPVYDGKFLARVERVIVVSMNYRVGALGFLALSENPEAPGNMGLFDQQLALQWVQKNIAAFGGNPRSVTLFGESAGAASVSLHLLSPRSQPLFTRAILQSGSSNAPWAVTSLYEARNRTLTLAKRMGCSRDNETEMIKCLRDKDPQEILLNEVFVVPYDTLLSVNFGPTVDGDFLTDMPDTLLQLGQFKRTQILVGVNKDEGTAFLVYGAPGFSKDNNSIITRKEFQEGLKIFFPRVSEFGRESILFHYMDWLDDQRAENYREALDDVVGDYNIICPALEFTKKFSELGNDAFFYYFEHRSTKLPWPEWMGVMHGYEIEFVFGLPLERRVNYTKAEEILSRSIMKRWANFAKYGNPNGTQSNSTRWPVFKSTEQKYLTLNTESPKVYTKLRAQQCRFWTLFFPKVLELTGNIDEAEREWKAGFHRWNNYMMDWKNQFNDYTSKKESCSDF
T1 sequence (O42275 whole entry): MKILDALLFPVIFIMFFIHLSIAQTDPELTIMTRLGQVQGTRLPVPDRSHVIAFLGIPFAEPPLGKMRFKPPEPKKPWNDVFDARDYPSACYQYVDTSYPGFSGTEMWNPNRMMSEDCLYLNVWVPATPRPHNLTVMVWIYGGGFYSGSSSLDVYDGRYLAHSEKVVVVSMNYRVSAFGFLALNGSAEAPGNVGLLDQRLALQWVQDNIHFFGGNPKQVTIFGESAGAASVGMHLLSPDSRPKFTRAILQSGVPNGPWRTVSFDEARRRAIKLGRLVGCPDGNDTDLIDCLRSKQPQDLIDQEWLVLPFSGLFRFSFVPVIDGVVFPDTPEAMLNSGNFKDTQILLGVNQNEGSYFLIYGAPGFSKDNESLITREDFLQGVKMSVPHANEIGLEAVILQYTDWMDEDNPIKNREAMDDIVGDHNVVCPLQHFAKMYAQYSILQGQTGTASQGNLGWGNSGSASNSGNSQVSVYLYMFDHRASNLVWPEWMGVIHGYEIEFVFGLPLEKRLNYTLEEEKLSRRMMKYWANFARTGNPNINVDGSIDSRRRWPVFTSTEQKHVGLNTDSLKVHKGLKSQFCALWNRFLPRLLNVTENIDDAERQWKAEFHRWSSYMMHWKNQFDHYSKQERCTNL

For the compound `C[N+](C)(CCCCCC[N+](C)(C)Cc1ccc(-c2ccccc2)cc1)Cc1ccc(-c2ccccc2)cc1`, the Ki (in general, a measure of affinity in units of concentration, obtained from inhibition or displacement) was found to be 39 µM on Acetylcholinesterase [1], 7.9 µM on Butyrylcholinesterase [2], 120 µM at Acetylcholinesterase [3] and 1.5 µM on Butyrylcholinesterase [4].
In the case of `c1ccc2c(c1)ccc1c2ccc[n+]1CCCCCC[n+]1cccc2c3ccccc3ccc21`, the Ki was 0.072 µM on Acetylcholinesterase [5], 1.5 µM at Butyrylcholinesterase [6], 0.36 µM on Butyrylcholinesterase [7] and 0.01 µM at Acetylcholinesterase [8].
For `c1ccc(CC[n+]2cc3ccccc3c3ccccc32)cc1` the same measures were 0.78 µM, 0.31 µM, 0.054 µM and 0.28 µM.
For `OCC[n+]1c2ccccc2cc2ccccc21`, in that order: 9.6 µM, 7.2 µM, 1.3 µM and 2.9 µM.
`OCC[n+]1cccc2ccc3ccccc3c21`: the Ki on Acetylcholinesterase [5] came out at 360 µM; at Butyrylcholinesterase [6] it was 410 µM; on Butyrylcholinesterase [7], 110 µM; on Acetylcholinesterase [8] it was 150 µM.
`C[n+]1c2ccccc2cc2ccccc21`: the Ki was found to be 2.8 µM at Acetylcholinesterase [5], 1.7 µM on Butyrylcholinesterase [6], 0.24 µM at Butyrylcholinesterase [7] and 0.5 µM at Acetylcholinesterase [8].
For `C[N+](C)(CCCCCC[N+](C)(C)C1c2ccccc2-c2ccccc21)C1c2ccccc2-c2ccccc21` [HEXAFLUORENIUM BROMIDE], in that order: 1.3 µM, 0.89 µM, 0.34 µM and 1.3 µM.
Regarding `c1ccc(C[n+]2cc3ccccc3c3ccccc32)cc1`, the Ki at Acetylcholinesterase [5] worked out at 0.95 µM; at Butyrylcholinesterase [6], 0.26 µM; at Butyrylcholinesterase [7], 0.061 µM; on Acetylcholinesterase [8], 0.25 µM.
For `c1ccc(CC[n+]2cccc3c4ccccc4ccc32)cc1` the same measures were 18.5 µM, 4.9 µM, 0.92 µM and 1.8 µM.
With `c1ccc(C[n+]2cccc3c4ccccc4ccc32)cc1`, the Ki on Acetylcholinesterase [5] came to 37.4 µM; on Butyrylcholinesterase [6] it was 5.6 µM; at Butyrylcholinesterase [7], 0.86 µM; at Acetylcholinesterase [8], 9.3 µM.
For `CC(=O)OCC[n+]1c2ccccc2cc2ccccc21`, the Ki was determined as 0.011 µM on Butyrylcholinesterase [9] and 0.021 µM on Acetylcholinesterase [10].
For `CC(=O)OCC[n+]1cccc2c3ccccc3ccc21` the same measures were 0.82 µM and 0.95 µM.
As to `OCC[n+]1cc2ccccc2c2ccccc21`, the inhibitory constant (Ki) worked out at 45 µM on Acetylcholinesterase [5], 98.4 µM at Butyrylcholinesterase [6], 37 µM at Butyrylcholinesterase [7] and 31 µM at Acetylcholinesterase [8].
For `C[n+]1cccc2ccc3ccccc3c21`, in that order: 140 µM, 230 µM, 32 µM and 18 µM.
Take `CCCCCC[n+]1cc2ccccc2c2ccccc21`: the inhibitory constant (Ki) at Acetylcholinesterase [5] came out at 1.8 µM; at Butyrylcholinesterase [6] it was 0.9 µM; on Butyrylcholinesterase [7] it was 0.12 µM; on Acetylcholinesterase [8], 0.53 µM.
In the case of `CC(=O)OCC[n+]1ccccc1`, the inhibitory constant (Ki) was found to be 320 µM at Acetylcholinesterase [1]; 0.011 µM at Butyrylcholinesterase [9]; 120 µM at Butyrylcholinesterase [7]; 320 µM on Acetylcholinesterase [8]; 0.021 µM on Acetylcholinesterase [10]; 120 µM on Butyrylcholinesterase [4].
With `O=C(O)C[n+]1cc2ccccc2c2ccccc21`, the Ki at Acetylcholinesterase [5] came out at 72.4 µM; on Butyrylcholinesterase [6], 86 µM; on Butyrylcholinesterase [7], 41 µM; on Acetylcholinesterase [8], 12 µM.
For `C[n+]1cc2ccccc2c2ccccc21` the same measures were 25.5 µM, 6.4 µM, 1.1 µM and 5.6 µM.
For `c1ccc2c(c1)cc1ccccc1[n+]2CCCCCC[n+]1c2ccccc2cc2ccccc21` the same measures were 0.0021 µM, 0.024 µM, 0.0073 µM and 0.0021 µM.
`c1ccc2c(c1)c[n+](Cc1ccc(C[n+]3cc4ccccc4c4ccccc43)cc1)c1ccccc21`: the Ki was determined as 0.71 µM at Acetylcholinesterase [5], 0.23 µM on Butyrylcholinesterase [6], 0.057 µM on Butyrylcholinesterase [7] and 0.18 µM at Acetylcholinesterase [8].
For `C[n+]1cccc2c3ccccc3ccc21`, in that order: 25.4 µM, 34 µM, 5.4 µM and 8.9 µM.
In the case of `c1cc[n+](CCCCCC[n+]2ccccc2)cc1`, the Ki at Butyrylcholinesterase [2] worked out at 620 µM; at Acetylcholinesterase [11] it was 16000 µM; at Butyrylcholinesterase [4], 120 µM.
As for `CC(C)[n+]1cc2ccccc2c2ccccc21`, the Ki at Acetylcholinesterase [5] was determined as 97 µM; on Butyrylcholinesterase [6], 4.8 µM; at Butyrylcholinesterase [7], 1.5 µM; on Acetylcholinesterase [8], 22 µM.
As for `CC(=O)OCC[n+]1cc2ccccc2c2ccccc21`, the inhibition constant (Ki) on Butyrylcholinesterase [9] turned out to be 0.12 µM; on Acetylcholinesterase [10], 0.38 µM.
Take `OCC[n+]1cccc2c3ccccc3ccc21`: the Ki came out at 160 µM on Acetylcholinesterase [5], 210 µM at Butyrylcholinesterase [6], 79 µM at Butyrylcholinesterase [7] and 83 µM on Acetylcholinesterase [8].
Take `c1ccc2c(c1)c[n+](CCCCCC[n+]1cc3ccccc3c3ccccc31)c1ccccc21`: the Ki on Acetylcholinesterase [5] is 0.0066 µM; at Butyrylcholinesterase [6] it was 0.091 µM; at Butyrylcholinesterase [7], 0.027 µM; at Acetylcholinesterase [8], 0.0066 µM.
Consider `CCC[n+]1cc2ccccc2c2ccccc21`, for which the Ki at Acetylcholinesterase [5] is 13.6 µM; at Butyrylcholinesterase [6], 7.5 µM; on Butyrylcholinesterase [7], 1.3 µM; on Acetylcholinesterase [8], 3.2 µM.

Source of the values: ChEMBL document CHEMBL3272245, “Potent reversible anticholinesterase agents. Bis- and mono-N-substituted benzoquinolinium halides” (J Med Chem, 1977).
